Legend:
[1] = target: UDP-N-acetylglucosamine 1-carboxyvinyltransferase (Escherichia coli (strain K12), UniProt P0A749); assay: Inhibitory concentration against MurA enzyme in Escherichia coli
Procedure, shortened: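 Enzyme preincubated with inhibitor 10 min at 37 °C before substrates were added. Reaction ran 30 min at 37 °C and was stopped with malachite green reagent (0.03% malachite green, 1.4% ammonium molybdate, 1.3 N HCl) for phosphate read-out.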

[2] = target: T1, UDP-N-acetylenolpyruvoylglucosamine reductase (Escherichia coli (strain K12), UniProt P08373); assay: Inhibitory concentration against MurB enzyme in Escherichia coli
T1 sequence (P08373 whole entry): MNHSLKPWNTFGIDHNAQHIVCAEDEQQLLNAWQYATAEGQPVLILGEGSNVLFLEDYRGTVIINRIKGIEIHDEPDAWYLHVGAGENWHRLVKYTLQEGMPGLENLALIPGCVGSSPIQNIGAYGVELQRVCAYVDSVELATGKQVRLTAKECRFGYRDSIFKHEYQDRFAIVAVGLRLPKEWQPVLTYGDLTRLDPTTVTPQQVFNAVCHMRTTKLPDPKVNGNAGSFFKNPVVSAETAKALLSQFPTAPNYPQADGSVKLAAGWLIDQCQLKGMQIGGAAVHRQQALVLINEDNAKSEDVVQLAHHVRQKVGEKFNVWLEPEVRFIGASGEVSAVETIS
Procedure, shortened: (§1)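 Enzyme (20 nM) preincubated 20 min with inhibitor, then substrates added to final 50 µM EP-UNAG and 100 µM NADPH. Activity followed spectrophotometrically. At least six inhibitor concentrations between 1.5 and 50 µM per compound. IC50 from sigmoid Hill curve fit (0–100).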

[3] = target: T2, UDP-N-acetylenolpyruvoylglucosamine reductase (Staphylococcus aureus, UniProt P61431); assay: Inhibitory concentration against MurB enzyme in Staphylococcus aureus; procedure, shortened: as §1
T2 sequence (P61431 whole entry): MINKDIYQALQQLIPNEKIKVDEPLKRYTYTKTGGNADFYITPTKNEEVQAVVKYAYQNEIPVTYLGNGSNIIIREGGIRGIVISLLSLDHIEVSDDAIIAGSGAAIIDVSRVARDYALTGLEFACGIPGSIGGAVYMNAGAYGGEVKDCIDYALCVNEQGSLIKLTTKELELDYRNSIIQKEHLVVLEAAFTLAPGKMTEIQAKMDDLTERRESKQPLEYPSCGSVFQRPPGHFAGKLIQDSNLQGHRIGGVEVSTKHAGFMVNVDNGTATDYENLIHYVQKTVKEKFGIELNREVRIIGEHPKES

Chain of UDP-N-acetylglucosamine 1-carboxyvinyltransferase (P0A749 whole entry): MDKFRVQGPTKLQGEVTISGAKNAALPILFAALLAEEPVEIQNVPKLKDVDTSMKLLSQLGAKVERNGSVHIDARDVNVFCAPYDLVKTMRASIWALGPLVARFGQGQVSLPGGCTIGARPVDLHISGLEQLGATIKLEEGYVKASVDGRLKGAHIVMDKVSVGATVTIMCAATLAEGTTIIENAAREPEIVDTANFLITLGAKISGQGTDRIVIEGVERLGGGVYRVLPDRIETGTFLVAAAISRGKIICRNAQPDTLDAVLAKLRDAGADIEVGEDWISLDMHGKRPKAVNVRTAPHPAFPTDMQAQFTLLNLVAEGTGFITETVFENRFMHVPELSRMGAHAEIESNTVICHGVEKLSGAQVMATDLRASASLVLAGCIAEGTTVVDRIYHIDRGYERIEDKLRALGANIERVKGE

Row | SMILES | IC50 [1] [µM] | IC50 [2] [µM] | IC50 [3] [µM]
1 | CCN(CC)CCc1c(O)n(-c2ccc(Cl)cc2)n(-c2ccc(Cl)cc2)c1=O [1,2-Bis-(4-chloro-phenyl)-4-(2-diethylamino-ethyl)-pyrazolidine-3,5-dione] | > 50 | > 50 | 
2 | CCC(CC)Cc1c(O)n(-c2ccc(Cl)cc2)n(-c2ccc(Cl)cc2)c1=O [1,2-Bis-(4-chloro-phenyl)-4-(2-ethyl-butyl)-pyrazolidine-3,5-dione] | > 50 | 50 | 
3 | COc1cccc(Cc2c(O)n(-c3ccc(Cl)cc3)n(-c3ccc(Cl)cc3)c2=O)c1 [1,2-Bis-(4-chloro-phenyl)-4-(3-methoxy-benzyl)-pyrazolidine-3,5-dione] | > 50 | 50 | 

The remaining lines, values ahead:

Row | IC50 [1] [µM] | IC50 [2] [µM] | IC50 [3] [µM] | SMILES
4 | > 50 | > 50 | > 50 | O=c1c(Cc2ccccc2Cl)c(O)n(-c2ccc(Cl)cc2)n1-c1ccc(Cl)cc1 [4-(2-Chloro-benzyl)-1,2-bis-(4-chloro-phenyl)-pyrazolidine-3,5-dione]
5 | > 50 | > 50 |  | O=c1c(Cc2ccccc2)c(O)n(-c2ccc(Cl)cc2)n1-c1ccc(Cl)cc1 [4-Benzyl-1,2-bis-(4-chloro-phenyl)-pyrazolidine-3,5-dione]
6 | > 50 | > 50 | > 50 | CCN(CCc1c(O)n(-c2ccc(Cl)cc2)n(-c2ccc(Cl)cc2)c1=O)Cc1ccccc1 [4-[2-(Benzyl-ethyl-amino)-ethyl]-1,2-bis-(4-chloro-phenyl)-pyrazolidine-3,5-dione]
